{"source": "ChEMBL document CHEMBL1926616", "about": "“Design, synthesis and biological evaluation of novel glycosylated diphyllin derivatives as topoisomerase II inhibitors” (Eur J Med Chem, 2012)", "key": {"[1]": {"system": "HCT-116", "test": "Cytotoxicity against human HCT116 cells after 72 hrs by sulforhodamine B and MTT assay", "type": "functional, cell-based", "settings": "HCT-116, 72 h", "outline": "(§1)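 Log-phase cells were plated overnight and exposed for 72 h to a 5-concentration gradient, in triplicate wells. SRB arm: 10% cold TCA fixation for 1 h at 4 °C, 4 mg/ml SRB in 1% acetic acid for 15 min, dye dissolved in 10 mM Tris-HCl, read at 520 nm. MTT arm: 5 mg/mL MTT for 4 h at 37 °C, SDS-isobutanol-HCl solubilisation for 12–20 h, read at 570 nm. IC50 by Logit method from at least 3 independent tests.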"}, "[2]": {"system": "MCF7", "test": "Cytotoxicity against human MCF7 cells after 72 hrs by sulforhodamine B and MTT assay", "type": "functional, cell-based", "settings": "MCF7, 72 h", "outline": "as §1"}, "[3]": {"system": "KB", "test": "Cytotoxicity against human KB cells after 72 hrs by sulforhodamine B and MTT assay", "type": "functional, cell-based", "outline": "as §1"}, "[4]": {"system": "KB", "test": "Cytotoxicity against vincristine-selected multi drug-resistant human KB cells after 72 hrs by sulforhodamine B and MTT assay", "type": "functional, cell-based", "outline": "(§2)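 Log-phase cells were seeded, preincubated (overnight for SRB, 24 h for MTT), then given a five-concentration gradient in triplicate wells for 72 h. For MTT, reagent was added for 4 h at 37 °C, solubilized in SDS-isobutanol-HCl for 12-20 h, and read at 570 nm. IC50 was derived by the Logit method from at least 3 independent tests.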"}, "[5]": {"system": "K562", "test": "Cytotoxicity against human K562 cells after 72 hrs by sulforhodamine B and MTT assay", "type": "functional, cell-based", "settings": "K562, 72 h", "outline": "as §2"}, "[6]": {"system": "K562", "test": "Cytotoxicity against adriamycin-selected multi drug-resistant human K562 cells after 72 hrs by sulforhodamine B and MTT assay", "type": "functional, cell-based", "settings": "K562, 72 h", "outline": "as §2"}, "[7]": {"system": "KB", "test": "Resistance index, ratio of IC50 for vincristine-selected multi drug-resistant human KB cells to IC50 for human KB cells", "type": "functional", "outline": "(§3)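 Resistance factor is the IC50 in the resistant line divided by the IC50 in the parental line. Both IC50s come from 72 h SRB/MTT growth-inhibition assays, derived by the Logit method from at least 3 independent tests.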"}, "[8]": {"system": "K562", "test": "Resistance index, ratio of IC50 for adriamycin-selected multi drug-resistant human K562 cells to IC50 for human K562 cells", "type": "functional", "outline": "as §3"}, "[9]": {"molecular_target": "DNA topoisomerase 2-alpha (Homo sapiens) (UniProt P11388)", "sequence (P11388 whole entry)": "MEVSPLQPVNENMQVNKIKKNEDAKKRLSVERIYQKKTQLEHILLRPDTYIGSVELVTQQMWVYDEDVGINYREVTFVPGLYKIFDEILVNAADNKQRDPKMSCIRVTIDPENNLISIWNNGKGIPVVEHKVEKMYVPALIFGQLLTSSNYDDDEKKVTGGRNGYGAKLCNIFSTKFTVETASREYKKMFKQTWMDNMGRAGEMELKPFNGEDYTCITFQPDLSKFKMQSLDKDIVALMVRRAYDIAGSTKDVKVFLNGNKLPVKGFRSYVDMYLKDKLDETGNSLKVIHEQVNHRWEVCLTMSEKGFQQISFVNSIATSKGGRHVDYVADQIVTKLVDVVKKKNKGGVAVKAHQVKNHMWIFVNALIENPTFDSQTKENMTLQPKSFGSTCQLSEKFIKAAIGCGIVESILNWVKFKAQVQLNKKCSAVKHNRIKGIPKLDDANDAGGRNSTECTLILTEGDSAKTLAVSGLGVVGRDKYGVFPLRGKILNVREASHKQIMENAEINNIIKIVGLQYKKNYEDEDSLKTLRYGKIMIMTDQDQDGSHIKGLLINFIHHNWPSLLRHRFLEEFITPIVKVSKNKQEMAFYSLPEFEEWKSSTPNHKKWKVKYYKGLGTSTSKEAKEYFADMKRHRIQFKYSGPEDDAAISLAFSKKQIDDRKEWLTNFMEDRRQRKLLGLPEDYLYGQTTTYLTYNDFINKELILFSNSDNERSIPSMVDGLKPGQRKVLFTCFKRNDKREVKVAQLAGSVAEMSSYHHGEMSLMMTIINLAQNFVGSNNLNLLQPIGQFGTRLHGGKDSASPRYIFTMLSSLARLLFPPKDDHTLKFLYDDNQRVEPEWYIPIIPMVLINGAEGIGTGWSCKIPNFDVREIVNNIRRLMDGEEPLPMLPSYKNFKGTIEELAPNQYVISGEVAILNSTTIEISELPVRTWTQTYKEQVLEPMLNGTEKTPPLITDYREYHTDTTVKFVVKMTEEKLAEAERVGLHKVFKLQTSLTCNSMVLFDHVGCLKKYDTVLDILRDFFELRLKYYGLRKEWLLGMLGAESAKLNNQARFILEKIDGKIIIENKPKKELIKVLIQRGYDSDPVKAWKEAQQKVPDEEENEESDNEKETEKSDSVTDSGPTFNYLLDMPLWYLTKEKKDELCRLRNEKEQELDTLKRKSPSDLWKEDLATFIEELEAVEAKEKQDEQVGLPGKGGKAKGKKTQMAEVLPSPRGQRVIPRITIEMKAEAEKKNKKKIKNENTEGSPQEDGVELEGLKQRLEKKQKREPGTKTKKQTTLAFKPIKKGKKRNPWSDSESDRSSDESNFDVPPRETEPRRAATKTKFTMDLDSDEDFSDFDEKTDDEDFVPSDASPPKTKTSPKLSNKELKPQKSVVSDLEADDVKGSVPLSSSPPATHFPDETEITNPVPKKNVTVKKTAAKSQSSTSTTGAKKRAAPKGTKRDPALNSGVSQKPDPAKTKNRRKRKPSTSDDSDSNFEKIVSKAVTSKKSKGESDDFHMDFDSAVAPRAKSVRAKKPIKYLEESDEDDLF", "test": "Inhibition of human topoisomerase 2-mediated decatenation of kinetoplast DNA at 100 uM after 15 mins by agarose gel electrophoresis", "outline": "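ATP-dependent kDNA decatenation by 1 unit Topo II in 50 mM Tris-HCl pH 7.7, 50 mM KCl, 5 mM MgCl2, 1 mM ATP, 0.5 mM DTT, 0.5 mM EDTA and BSA, run for 15 min at 37 °C. Stopped with 10% SDS, then run on 1% agarose in TAE at 4 V/cm for 1 h and stained with ethidium bromide.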"}, "[10]": {"system": "HL-60", "test": "Cell cycle arrest in human HL60 cells assessed as accumulation at G0/G1 phase at 1 uM after 24 hrs using propidium iodide stain by FACS-flow cytometry (reference value: 39%)", "type": "functional"}, "[11]": {"system": "HL-60", "test": "Cell cycle arrest in human HL60 cells assessed as accumulation at G0/G1 phase at 10 uM after 24 hrs using propidium iodide stain by FACS-flow cytometry (reference value: 39%)", "type": "functional"}, "[12]": {"system": "HL-60", "test": "Cell cycle arrest in human HL60 cells assessed as accumulation at S phase at 1 uM after 24 hrs using propidium iodide stain by FACS-flow cytometry (reference value: 38.4%)", "type": "functional"}, "[13]": {"system": "HL-60", "test": "Cell cycle arrest in human HL60 cells assessed as accumulation at S phase at 10 uM after 24 hrs using propidium iodide stain by FACS-flow cytometry (reference value: 38.4%)", "type": "functional"}, "[14]": {"system": "HL-60", "test": "Cell cycle arrest in human HL60 cells assessed as accumulation at G2/M phase at 1 uM after 24 hrs using propidium iodide stain by FACS-flow cytometry (reference value: 22.6%)", "type": "functional"}, "[15]": {"system": "HL-60", "test": "Cell cycle arrest in human HL60 cells assessed as accumulation at G2/M phase at 10 uM after 24 hrs using propidium iodide stain by FACS-flow cytometry (reference value: 22.6%)", "type": "functional"}, "[16]": {"system": "HL-60", "test": "Induction of apoptosis in human HL60 cells assessed as DNA fragmentation at 10 uM after 36 hrs by gel electrophoresis", "type": "functional, cell-based", "outline": "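HL-60 cells were seeded and exposed to compound for 36 h. Harvested cells were lysed with an equal volume of 1.2% SDS, and the fragmented DNA was extracted and resolved by gel electrophoresis.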"}, "[17]": {"system": "HCT-116", "test": "Cell cycle arrest in human HCT116 cells assessed as accumulation at G0/G1 phase at 1 to 10 uM after 24 hrs using propidium iodide stain by FACS-flow cytometry", "type": "functional, cell-based"}, "[18]": {"system": "HCT-116", "test": "Cell cycle arrest in human HCT116 cells assessed as accumulation at G2/M phase at 1 to 10 uM after 24 hrs using propidium iodide stain by FACS-flow cytometry", "type": "functional, cell-based"}, "[19]": {"system": "HL-60", "test": "Cell cycle arrest in human HL60 cells assessed as accumulation at G0/G1 phase at 1 to 10 uM using propidium iodide stain by FACS-flow cytometry", "type": "functional, cell-based", "settings": "TDE = time-dependent effect"}, "[20]": {"system": "HL-60", "test": "Cell cycle arrest in human HL60 cells assessed as accumulation at G2/M phase at 1 to 10 uM using propidium iodide stain by FACS-flow cytometry", "type": "functional, cell-based", "settings": "TDE = time-dependent effect"}, "[21]": {"system": "HL-60", "test": "Cell cycle arrest in human HL60 cells assessed as accumulation at G0/G1 phase after 24 hrs using propidium iodide stain by FACS-flow cytometry", "type": "functional, cell-based"}, "[22]": {"system": "HL-60", "test": "Cell cycle arrest in human HL60 cells assessed as accumulation at G2/M phase after 24 hrs using propidium iodide stain by FACS-flow cytometry", "type": "functional, cell-based"}, "[23]": {"system": "HCT-116", "test": "Cell cycle arrest in human HCT116 cells assessed as accumulation at G0/G1 phase at 1 to 10 uM using propidium iodide stain by FACS-flow cytometry", "type": "functional, cell-based", "settings": "TDE = time-dependent effect"}, "[24]": {"system": "HCT-116", "test": "Cell cycle arrest in human HCT116 cells assessed as accumulation at G2/M phase at 1 to 10 uM using propidium iodide stain by FACS-flow cytometry", "type": "functional, cell-based", "settings": "TDE = time-dependent effect"}, "[25]": {"system": "HCT-116", "test": "Cell cycle arrest in human HCT116 cells assessed as accumulation at G0/G1 phase after 24 hrs using propidium iodide stain by FACS-flow cytometry", "type": "functional, cell-based"}, "[26]": {"system": "HCT-116", "test": "Cell cycle arrest in human HCT116 cells assessed as accumulation at G2/M phase after 24 hrs using propidium iodide stain by FACS-flow cytometry", "type": "functional, cell-based"}}, "note": "Calls of active or inactive are those of the source. No cut-off for these calls is given here."}
{"smiles": "COc1cc2c(O[C@@H]3OC[C@@H](O)[C@H](O)[C@H]3O)c3c(c(-c4ccc5c(c4)OCO5)c2cc1OC)C(=O)OC3", "values": [{"measurement": "IC50", "setting": "[1]", "value": 820, "unit": "nM"}, {"measurement": "IC50", "setting": "[2]", "value": 1550, "unit": "nM"}, {"measurement": "IC50", "setting": "[3]", "value": 410, "unit": "nM"}, {"measurement": "IC50", "setting": "[4]", "value": 1190, "unit": "nM"}, {"measurement": "IC50", "setting": "[5]", "value": 4400, "unit": "nM"}, {"measurement": "IC50", "setting": "[6]", "value": 58800, "unit": "nM"}, {"measurement": "Ratio IC50", "setting": "[7]", "value": 2.9}, {"measurement": "Ratio IC50", "setting": "[8]", "value": 13.4}, {"measurement": "inhibition", "setting": "[9]", "value": "inactive"}, {"measurement": "Activity", "setting": "[10]", "value": 45.6, "unit": "%"}, {"measurement": "Activity", "setting": "[11]", "value": 47, "unit": "%"}, {"measurement": "Activity", "setting": "[12]", "value": 35.5, "unit": "%"}, {"measurement": "Activity", "setting": "[13]", "value": 33.8, "unit": "%"}, {"measurement": "Activity", "setting": "[14]", "value": 18.9, "unit": "%"}, {"measurement": "Activity", "setting": "[15]", "value": 19.2, "unit": "%"}, {"measurement": "Activity", "setting": "[16]", "value": "Active"}, {"measurement": "Activity", "setting": "[17]", "value": "Active"}, {"measurement": "Activity", "setting": "[18]", "value": "Active"}, {"measurement": "Activity", "setting": "[19]", "value": "tde"}, {"measurement": "Activity", "setting": "[20]", "value": "tde"}, {"measurement": "Activity", "setting": "[21]", "value": "Dose-dependent effect"}, {"measurement": "Activity", "setting": "[22]", "value": "Dose-dependent effect"}, {"measurement": "Activity", "setting": "[23]", "value": "tde"}, {"measurement": "Activity", "setting": "[24]", "value": "tde"}, {"measurement": "Activity", "setting": "[25]", "value": "Dose-dependent effect"}, {"measurement": "Activity", "setting": "[26]", "value": "Dose-dependent effect"}]}
{"smiles": "COc1cc2c(O[C@@H]3O[C@H](C)[C@@H](O)[C@H](O)[C@H]3O)c3c(c(-c4ccc5c(c4)OCO5)c2cc1OC)C(=O)OC3", "note": "[PATENTIFLORIN A]", "values": [{"measurement": "IC50", "setting": "[1]", "value": 990, "unit": "nM"}, {"measurement": "IC50", "setting": "[2]", "value": 440, "unit": "nM"}, {"measurement": "IC50", "setting": "[3]", "value": 93, "unit": "nM"}, {"measurement": "IC50", "setting": "[4]", "value": 573, "unit": "nM"}, {"measurement": "IC50", "setting": "[5]", "value": 1430, "unit": "nM"}, {"measurement": "IC50", "setting": "[6]", "value": 16100, "unit": "nM"}, {"measurement": "Ratio IC50", "setting": "[7]", "value": 6.2}, {"measurement": "Ratio IC50", "setting": "[8]", "value": 11.3}, {"measurement": "inhibition", "setting": "[9]", "value": "inactive"}, {"measurement": "Activity", "setting": "[10]", "value": 45.9, "unit": "%"}, {"measurement": "Activity", "setting": "[11]", "value": 54.4, "unit": "%"}, {"measurement": "Activity", "setting": "[12]", "value": 38, "unit": "%"}, {"measurement": "Activity", "setting": "[13]", "value": 22.8, "unit": "%"}, {"measurement": "Activity", "setting": "[14]", "value": 16.1, "unit": "%"}, {"measurement": "Activity", "setting": "[15]", "value": 22.8, "unit": "%"}, {"measurement": "Activity", "setting": "[16]", "value": "Active"}, {"measurement": "Activity", "setting": "[17]", "value": "Active"}, {"measurement": "Activity", "setting": "[18]", "value": "Active"}, {"measurement": "Activity", "setting": "[19]", "value": "tde"}, {"measurement": "Activity", "setting": "[20]", "value": "tde"}, {"measurement": "Activity", "setting": "[21]", "value": "Dose-dependent effect"}, {"measurement": "Activity", "setting": "[22]", "value": "Dose-dependent effect"}, {"measurement": "Activity", "setting": "[23]", "value": "tde"}, {"measurement": "Activity", "setting": "[24]", "value": "tde"}, {"measurement": "Activity", "setting": "[25]", "value": "Dose-dependent effect"}, {"measurement": "Activity", "setting": "[26]", "value": "Dose-dependent effect"}]}
